Assay results published in PMC4277779 (Journal of the American Chemical Society, 2014).
Non-standard residues stand in square brackets, D forms with d. No end group written: not given here. Orn = NCCC[C@H](N)C(=O)O

Columns and labels:
[1] = Far-UV circular dichroism: effects of pH and temperature; type: physicochemical; details: 4 to 20 to 37 °C, phosphate buffer
In short: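 Far-UV CD spectra of the test peptides were recorded in phosphate buffer (pH 7.0) and in the NMR buffer (100 mM acetate, pH 3.8). A temperature series at 4, 20 and 37 °C was run in phosphate buffer.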

[2] = ΔδCαH-based β-hairpin population and thermodynamic analysis by NMR; type: physicochemical; details: relative to parent peptide I, 4 °C, pH 3.8; for ΔΔGfold: calculated for each reporter position and averaged
In short: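 NMR samples were prepared in 100 mM acetate buffer, pH 3.8.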

[3] = 4 °C, cited from earlier work
[4] = aqueous buffer pH 3.8, ref 9a (Syud et al.)

Substance	effect of temperature on far UV CD (in words) [1]	effect of residue replacement on β-hairpin population (in words) [2]	ΔΔGfold [2]	population of the β-hairpin conformation ([3]; aqueous buffer pH 3.8, NMR, ref 9b)	β-hairpin population at reporter position Ile 10 [3, 4]	β-hairpin population at reporter position Orn 8 [3, 4]	β-hairpin population at reporter position Val 3 [3, 4]	β-hairpin population at reporter position Val 5 [3, 4]
Arg-Tyr-Val-TS--Val-DPro-Gly-Orn-Lys-Ile-Leu-Gln-NH2 [Peptide IV]	does not significantly alter	enhanced β-hairpin population	–0.6 ± 0.3 kcal/mol					
Arg-Tyr-Val-Glu-Val-DPro-Gly-Orn-TS+-Ile-Leu-Gln-NH2 [Peptide III]	does not significantly alter	enhanced β-hairpin population	–0.5 ± 0.4 kcal/mol					
RYVEV[dP]G[Orn]KILQ-NH2 [Peptide I]	does not significantly alter			~68%	59%	65%	70%	76%
Arg-Tyr-Val-Glu-Val-DPro-Gly-Orn-TO+-Ile-Leu-Gln-NH2 [Peptide II]		little effect on β-hairpin population	+0.1 ± 0.2 kcal/mol					
